# From ChEMBL document CHEMBL3593226, “Discovery of small molecules with vasodilating characteristics and adjustable hydrolytic behavior” (Bioorg Med Chem, 2015)
# Activity calls are given as the source filed them.
# Legend:
# Aorta [1] = assay: Vasodilating activity in potassium chloride-mediated precontracted guinea pig aorta compound treated every 45 mins by chart recorder analysis; format: functional, tissue-based; conditions: Cavia porcellus, 0.75 h
# In short: (§1)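 Guinea pig aortic or pulmonary artery rings held at 19.6 mN resting tension and precontracted with 90 mM KCl. Compound added cumulatively every 45 min after a control period, with relaxation recorded on a chart recorder. Solvent-only effect subtracted. Mean ± SEM of 3–5 experiments; paired Student's t-test.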
# Right cardiac atrium = assay: Chronotropic activity in electrically-stimulated guinea pig right atrium compound treated every 45 mins by chart recorder analysis; format: functional, tissue-based; conditions: Cavia porcellus, 0.75 h
# In short: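 Isolated guinea pig right atria, resting tension 10.37 mN. After a 30 min control period, compound added cumulatively to the bath until steady state. Rate change recorded on a chart recorder; solvent-only effect subtracted. Stocks in distilled water or DMSO. Mean ± SEM of 4–5 experiments; paired Student's t-test.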
# Ileum = assay: Spasmolytic activity in potassium chloride-mediated precontracted guinea pig terminal ileum compound treated every 45 mins by chart recorder analysis; format: functional, tissue-based; conditions: Cavia porcellus, 0.75 h
# In short: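 Guinea pig terminal ileum held at 4.9 mN resting tension and precontracted with 60 mM KCl. Compound added cumulatively every 45 min after a control period, with relaxation recorded on a chart recorder. Solvent-only effect subtracted. Stocks in distilled water or DMSO. Mean ± SEM of 3–5 experiments.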
# [2] = Vasodilating activity in potassium chloride-mediated precontracted guinea pig pulmonary artery compound treated every 45 mins by chart recorder analysis; format: functional, tissue-based, Cavia porcellus; in short: as §1
# [3] = Inotropic activity in electrically-stimulated guinea pig papillary muscle compound treated every 45 mins by chart recorder analysis; format: functional, tissue-based; conditions: Cavia porcellus, 0.75 h
# In short: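 Guinea pig papillary muscles driven electrically at 1 Hz, 3 ms pulses, amplitude 10% above threshold; resting tension 3.92 mN. After a 30 min control period, compound added cumulatively until steady state. Contraction force recorded on a chart recorder; solvent-only effect subtracted. Mean ± SEM of 4–5 experiments; paired t-test.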
# Aorta [4] = assay: Vasodilating activity in potassium chloride-mediated precontracted guinea pig aorta at EC50 compound incubated in sealed tube filled with distilled water at room temperature for 24 hrs prior to testing by chart recorder analysis; format: functional, tissue-based; conditions: Cavia porcellus
# In short: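 Compound dissolved in distilled water and kept sealed at room temperature for 24 h. The solution was then added at a single concentration to guinea pig aortic rings precontracted with 90 mM KCl. Change in contraction force recorded on a chart recorder for 5 min. Mean ± SEM of three experiments.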
# [5] = Half life of the compound in D2O at 20 mg/ml at 20 degC by 1H-NMR spectroscopic analysis; format: physicochemical
# In short: (§2)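 Compound dissolved in D2O and kept at 20 °C. 1H NMR spectra taken at 1, 3, 5, 7 and 24 h, in triplicate. Compound-to-degradation-product ratio (%) used to follow hydrolysis. Half-life obtained from an equation fitted to the time-course data. Mean ± SEM of three independent experiments.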
# [6] = Stability of the compound in D2O assessed as degradation product ratio at 20 mg/ml at 20 degC after 24 hrs by 1H-NMR spectroscopic analysis; format: ADME; in short: as §2
# [7] = Stability of the compound in D2O assessed as compound remaining at 20 mg/ml at 20 degC after 24 hrs by 1H-NMR spectroscopic analysis; format: physicochemical; conditions: read-out: Stability; in short: as §2
# Aorta [8] = assay: Vasodilating activity in potassium chloride-mediated precontracted guinea pig aorta at EC50 compound treated every 45 mins by chart recorder analysis in presence of 100 uM KATP channel inhibitor glibenclamide; format: functional
# Aorta [9] = assay: Vasodilating activity in potassium chloride-mediated precontracted guinea pig aorta at EC50 compound treated every 45 mins by chart recorder analysis in presence of 100 uM eNOS inhibitor nitro-L-arginine; format: functional, tissue-based; conditions: Cavia porcellus
# Aorta [10] = assay: Vasodilating activity in potassium chloride-mediated precontracted guinea pig aorta at EC50 compound treated every 45 mins by chart recorder analysis in presence of 30 uM KATP channel inhibitor glibenclamide; format: functional
# [11] = Stability of the compound in D2O at 20 mg/ml at 20 degC measured over 24 hrs by 1H-NMR spectroscopic analysis; format: physicochemical; in short: as §2
EC50 (Aorta [1]) [µM],EC50 (Right cardiac atrium) [µM],EC50 (Ileum) [µM],EC50 [2] [µM],EC50 [3] [µM],half-life at 20 mg/ml [5] [h],Ratio [6],"remaining at 24 h, 20 mg/ml [7] [%]",Stability [11],SMILES,Activity (Aorta [4]),Activity (Aorta [8]; Cavia porcellus),Activity (Aorta [9]),Activity (Aorta [10]; Cavia porcellus),Activity (Aorta [8]) [%],Activity (Aorta [10]) [%]
36,> 100,16,> 100,> 100,–,–,–,–,S=C(OC1CCCC1)n1ccnc1,–,–,–,–,–,–
5.8,> 100,> 100,24,77,–,–,–,–,CC(=O)OCCSC(=S)n1ccnc1,–,–,–,–,–,–
20,> 100,40,63,30,–,–,–,–,S=C(SCc1ccccc1)n1ccnc1,–,–,–,–,–,–
> 100,> 100,> 100,> 100,> 100,–,–,–,–,CCCOC(=S)N1CCN(C)CC1,–,–,–,–,–,–
16,> 100,32,20,> 100,–,–,–,–,CCOC(=O)CCSC(=S)n1ccnc1,–,–,–,–,–,–
> 100,35,16,> 100,5.9,–,–,–,–,CCCCCCOC(=S)OCCCN(C)C,–,–,–,–,–,–
> 100,> 100,> 100,> 100,37,–,–,–,–,CCCOC(=S)OCCCN(C)C,–,–,–,–,–,–
> 100,> 100,> 100,> 100,> 100,–,–,–,–,CN(C)CCOC(=S)OCCN(C)C,–,–,–,–,–,–
7.8,> 100,5.7,6.9,78,–,–,–,Stable,CSC(=S)n1ccnc1.Cl,–,–,–,–,50,50
6.3,> 100,9.5,11,> 100,–,–,–,–,CSC(=S)n1ccnc1C,–,–,–,–,–,–

# Further lines, the compound ahead of its results:
SMILES,EC50 (Aorta [1]) [µM],EC50 (Right cardiac atrium) [µM],EC50 (Ileum) [µM],EC50 [2] [µM],EC50 [3] [µM],half-life at 20 mg/ml [5] [h],Ratio [6],"remaining at 24 h, 20 mg/ml [7] [%]",Stability [11],Activity (Aorta [4]),Activity (Aorta [8]; Cavia porcellus),Activity (Aorta [9]),Activity (Aorta [10]; Cavia porcellus),Activity (Aorta [8]) [%],Activity (Aorta [10]) [%]
S=C(N1CCCCC1)n1ccnc1,> 100,> 100,> 100,> 100,> 100,–,–,–,–,–,–,–,–,–,–
CCOC(=S)n1ccnc1.Cl,53,> 100,4.8,19,> 100,6.5,0.35,26,–,inactive,–,–,–,–,–
CCOC(=S)OCCCN(C)C,> 100,> 100,> 100,> 100,> 100,–,–,–,–,–,–,–,–,–,–
CCCCOC(=S)OCCCN(C)C,> 100,> 100,17,> 100,4.3,–,–,–,–,–,–,–,–,–,–
CC(C)OC(=O)n1ccnc1,> 100,> 100,> 100,> 100,> 100,–,–,–,–,–,–,–,–,–,–
Cl.S=C(OC1CCCCC1)n1ccnc1,14,> 100,> 100,24,> 100,12.3,0.09,8,–,inactive,inactive,inactive,inactive,–,–
CCOC(=S)OCCN(C)C,> 100,> 100,> 100,> 100,> 100,–,–,–,–,–,–,–,–,–,–
CCCOC(=S)n1ccnc1,30,> 100,21,100,> 100,–,–,–,–,–,–,–,–,–,–
CCCOC(=S)OCCN(C)C,> 100,> 100,> 100,> 100,58,–,–,–,–,–,–,–,–,–,–
COc1ccc(CSC(=S)n2ccnc2)cc1,13,> 100,> 100,24,> 100,–,–,–,–,–,–,–,–,–,–
CCCCOC(=S)n1ccnc1,13,> 100,21,23,> 100,–,–,–,–,–,–,–,–,–,–
O=C(OC1CCCCC1)n1ccnc1,> 100,> 100,> 100,> 100,> 100,–,–,–,–,–,–,–,–,–,–
CCOC(=S)N1CCN(C)CC1,> 100,> 100,> 100,> 100,> 100,–,–,–,–,–,–,–,–,–,–
CC(C)OC(=S)n1ccnc1,46,> 100,21,> 100,> 100,–,–,–,–,–,–,–,–,–,–
CC(C)CN(CC(C)C)C(=S)n1ccnc1,14,48,17,26,6.5,–,–,–,–,–,–,–,–,–,–
CSC(=S)n1c(C)nc2ccccc21,23,> 100,26,25,56,–,–,–,–,–,–,–,–,–,–
COc1cc(CSC(=S)n2ccnc2)cc(OC)c1OC,3,> 100,15,7.9,27,–,–,–,–,–,–,–,–,–,–
Cc1nccn1C(=S)SCc1ccccc1,3.4,16,16,13,> 100,–,–,–,–,–,–,–,–,–,–
C[N+](C)(C)CCOC(=S)OCC[N+](C)(C)C,> 100,> 100,> 100,> 100,> 100,–,–,–,–,–,–,–,–,–,–
